Results reported in paper PMC4168221 (Clinical Drug Investigation, 2014).
“Also recorded” adds a separate entry of the source.

Experiments:
[1] = system: urinary glucose excretion; assay: 24-h urinary glucose excretion, change from baseline; type: in vivo, human (Japanese patients with type 2 diabetes mellitus); settings: both doses
How it was run: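 Each crossover period gave one oral single dose of test compound (100 or 200 mg) 10 min before breakfast, with ≥14-day washout and fixed meals. Change was taken from the baseline day.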

[2] = single dose of canagliflozin 100 mg; non-Japanese patients with normal renal function or mild renal impairment; cited from earlier work
[3] = Japanese patients with type 2 diabetes; cited from earlier work
[4] = Urinary pharmacokinetics of unchanged canagliflozin; type: in vivo, human (Japanese patients with type 2 diabetes mellitus); settings: for Ae0–72h% (cumulative urinary excretion rate from time zero to 72 h) / CLR: mean (SD)
How it was run: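 Per period, urine was collected at 11–0 h pre-dose, then 0–4.5, 4.5–10.5, 10.5–13, 13–24, 24–48 and 48–72 h after a single oral 100 or 200 mg dose. Volumes were recorded, and mixed aliquots were stored at −20 °C. Parent drug was measured by solid-phase extraction then HPLC–MS/MS (validated 1–2,000 ng/mL).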

[5] = Safety: adverse events after single doses; type: in vivo, human (Japanese patients with type 2 diabetes mellitus)
How it was run: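 Adverse events were recorded with intensity and relation to drug, then coded by system organ class and preferred term (MedDRA/J 15.0). Adverse drug reactions were events the investigator judged reasonably related. Also checked: laboratory tests, renal function, vital signs, body weight and 12-lead ECG. Patients were hospitalised and received single 100 and 200 mg oral doses in crossover.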

blood glucose = settings: phase III; non-Japanese type 2 diabetes patients with moderate renal impairment (eGFR ≥30 and <50 mL/min/1.73 m^2); cited from earlier work
[6] = canagliflozin 100 mg, moderate renal impairment (n = 12)
[7] = canagliflozin 100 mg, normal renal function or mild renal impairment (n = 12)
[8] = canagliflozin 200 mg, moderate renal impairment (n = 12)
[9] = canagliflozin 200 mg, normal renal function or mild renal impairment (n = 12)
[10] = Moderate renal impairment, canagliflozin 100 mg (n = 12)
[11] = Moderate renal impairment, canagliflozin 200 mg (n = 12)
[12] = Normal renal function or mild renal impairment, canagliflozin 100 mg (n = 12)
[13] = Normal renal function or mild renal impairment, canagliflozin 200 mg (n = 12)
[14] = single doses of 100 and 200 mg, all patients

## Cc1ccc([C@@H]2O[C@H](CO)[C@@H](O)[C@H](O)[C@H]2O)cc1Cc1ccc(-c2ccc(F)cc2)s1 [Canagliflozin, canagliflozin]
[1]
  ΔUGE24 h in moderate renal impairment relative to normal renal function or mild renal impairment: approximately 70%
[2]
  mean 24-h urinary excretion ratio: 0.55%
[3]
  body weight: significantly reduced
[4]; % of the dose, both doses
  amount of canagliflozin excreted into urine from 0 to 72 h (urinary excretion ratio of unchanged drug): < 1%
[4]; [6]
  Ae0–72h% (cumulative urinary excretion rate from time zero to 72 h): 0.538 (0.229) %
  CLR: 0.064 (0.021) L/h
[4]; [7]
  Ae0–72h% (cumulative urinary excretion rate from time zero to 72 h): 0.541 (0.168) %
  CLR: 0.085 (0.037) L/h
[4]; [8]
  Ae0–72h% (cumulative urinary excretion rate from time zero to 72 h): 0.480 (0.143) %
  CLR: 0.058 (0.022) L/h
[4]; [9]
  Ae0–72h% (cumulative urinary excretion rate from time zero to 72 h): 0.559 (0.182) %
  CLR: 0.080 (0.029) L/h
[5]; [10]
  Adverse events Total: Incidence: 25.0%
  Adverse events Total: No. of events: 3
  Adverse events Total: No. of subjects: 3
  Back pain: Incidence: 0.0%
  Back pain: No. of events: 0
  Back pain: No. of subjects: 0
  Blood CPK increased: Incidence: 0.0%
  Blood CPK increased: No. of events: 0
  Blood CPK increased: No. of subjects: 0
  Blood creatinine increased: Incidence: 0.0%
  Blood creatinine increased: No. of events: 0
  Blood creatinine increased: No. of subjects: 0
  Blood glucose increased: Incidence: 0.0%
  Blood glucose increased: No. of events: 0
  Blood glucose increased: No. of subjects: 0
  Constipation: Incidence: 0.0%
  Constipation: No. of events: 0
  Constipation: No. of subjects: 0
  Diarrhea: Incidence: 0.0%
  Diarrhea: No. of events: 0
  Diarrhea: No. of subjects: 0
  Nasopharyngitis: Incidence: 8.3%
  Nasopharyngitis: No. of events: 1
  Nasopharyngitis: No. of subjects: 1
  Pollakiuria: Incidence: 8.3%
  Pollakiuria: No. of events: 1
  Pollakiuria: No. of subjects: 1
  Protein urine present: Incidence: 8.3%
  Protein urine present: No. of events: 1
  Protein urine present: No. of subjects: 1
[5]; [11]
  Adverse events Total: Incidence: 8.3%
  Adverse events Total: No. of events: 1
  Adverse events Total: No. of subjects: 1
  Back pain: Incidence: 0.0%
  Back pain: No. of events: 0
  Back pain: No. of subjects: 0
  Blood CPK increased: Incidence: 0.0%
  Blood CPK increased: No. of events: 0
  Blood CPK increased: No. of subjects: 0
  Blood creatinine increased: Incidence: 0.0%
  Blood creatinine increased: No. of events: 0
  Blood creatinine increased: No. of subjects: 0
  Blood glucose increased: Incidence: 0.0%
  Blood glucose increased: No. of events: 0
  Blood glucose increased: No. of subjects: 0
  Constipation: Incidence: 0.0%
  Constipation: No. of events: 0
  Constipation: No. of subjects: 0
  Diarrhea: Incidence: 0.0%
  Diarrhea: No. of events: 0
  Diarrhea: No. of subjects: 0
  Nasopharyngitis: Incidence: 8.3%
  Nasopharyngitis: No. of events: 1
  Nasopharyngitis: No. of subjects: 1
  Pollakiuria: Incidence: 0.0%
  Pollakiuria: No. of events: 0
  Pollakiuria: No. of subjects: 0
  Protein urine present: Incidence: 0.0%
  Protein urine present: No. of events: 0
  Protein urine present: No. of subjects: 0
[5]; [12]
  Adverse events Total: Incidence: 16.7%
  Adverse events Total: No. of events: 3
  Adverse events Total: No. of subjects: 2
  Back pain: Incidence: 8.3%
  Back pain: No. of events: 1
  Back pain: No. of subjects: 1
  Blood CPK increased: Incidence: 0.0%
  Blood CPK increased: No. of events: 0
  Blood CPK increased: No. of subjects: 0
  Blood creatinine increased: Incidence: 0.0%
  Blood creatinine increased: No. of events: 0
  Blood creatinine increased: No. of subjects: 0
  Blood glucose increased: Incidence: 0.0%
  Blood glucose increased: No. of events: 0
  Blood glucose increased: No. of subjects: 0
  Constipation: Incidence: 8.3%
  Constipation: No. of events: 1
  Constipation: No. of subjects: 1
  Diarrhea: Incidence: 8.3%
  Diarrhea: No. of events: 1
  Diarrhea: No. of subjects: 1
  Nasopharyngitis: Incidence: 0.0%
  Nasopharyngitis: No. of events: 0
  Nasopharyngitis: No. of subjects: 0
  Pollakiuria: Incidence: 0.0%
  Pollakiuria: No. of events: 0
  Pollakiuria: No. of subjects: 0
  Protein urine present: Incidence: 0.0%
  Protein urine present: No. of events: 0
  Protein urine present: No. of subjects: 0
[5]; [13]
  Adverse events Total: Incidence: 25.0%
  Adverse events Total: No. of events: 4
  Adverse events Total: No. of subjects: 3
  Back pain: Incidence: 0.0%
  Back pain: No. of events: 0
  Back pain: No. of subjects: 0
  Blood CPK increased: Incidence: 8.3%
  Blood CPK increased: No. of events: 1
  Blood CPK increased: No. of subjects: 1
  Blood creatinine increased: Incidence: 8.3%
  Blood creatinine increased: No. of events: 1
  Blood creatinine increased: No. of subjects: 1
  Blood glucose increased: Incidence: 8.3%
  Blood glucose increased: No. of events: 1
  Blood glucose increased: No. of subjects: 1
  Constipation: Incidence: 0.0%
  Constipation: No. of events: 0
  Constipation: No. of subjects: 0
  Diarrhea: Incidence: 0.0%
  Diarrhea: No. of events: 0
  Diarrhea: No. of subjects: 0
  Nasopharyngitis: Incidence: 8.3%
  Nasopharyngitis: No. of events: 1
  Nasopharyngitis: No. of subjects: 1
  Pollakiuria: Incidence: 0.0%
  Pollakiuria: No. of events: 0
  Pollakiuria: No. of subjects: 0
  Protein urine present: Incidence: 0.0%
  Protein urine present: No. of events: 0
  Protein urine present: No. of subjects: 0
[5]; [14]
  adverse events considered related to the study drug: Only one case of pollakiuria and one of diarrhea were considered to be related to the study drug
  hypoglycemia: no patient developed hypoglycemia; also recorded: None of the patients developed hypoglycemia; also recorded: no cases of hypoglycemia
Blood glucose
  blood glucose-lowering effect compared with placebo: significant blood glucose-lowering effect
